In ChEMBL document CHEMBL1155016, “Locking the two ends of tetrapeptidic HTLV-I protease inhibitors inside the enzyme” (Bioorg Med Chem, 2008) one finds IC50 and inhibition data, which are given here for 39 molecules.

Starred links: 1 amine or outer side, 2 acyl side, 3 side chain; linkers in the order of their positions; H or OH if unused. Non-standard residues stand in square brackets, D forms with d. Residues, ends and D or L forms follow the SMILES beside them. X1 = O=C([C@@H](O)[C@H](Cc1ccccc1)N[*:1])[*:2]; Thz(5,5-Me2) = CC1(C)SCN[C@@H]1C(=O)O; Phg = N[C@H](C(=O)O)c1ccccc1; Tle = CC(C)(C)[C@H](N)C(=O)O

In one test the target is Protease (Human T-cell leukemia virus type I, UniProt Q82134, L40I). Description: Inhibition of HTLV1 protease L40I mutant. Put shortly:
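HTLV-I protease carrying the L40I substitution, which blocks autolysis and stabilises the enzyme; run by the group's earlier reported protocol; potency given as IC50 in nM.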

Test [1] deals with Protease (Human immunodeficiency virus 1) (UniProt Q9YQ12). Description: Inhibition of HIV1 protease at 50 nM.
Sequence of Protease (Human immunodeficiency virus 1) (Q9YQ12 as listed by the source): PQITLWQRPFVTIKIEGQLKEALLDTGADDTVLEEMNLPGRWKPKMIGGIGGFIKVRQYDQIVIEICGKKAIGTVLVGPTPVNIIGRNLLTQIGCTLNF

Sequence of Protease (Q82134 entry or part of it L40I): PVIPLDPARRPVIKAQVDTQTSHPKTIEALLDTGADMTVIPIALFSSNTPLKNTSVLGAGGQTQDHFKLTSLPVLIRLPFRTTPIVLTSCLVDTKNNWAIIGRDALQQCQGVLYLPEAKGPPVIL

As for `CC(C)CNC(=O)[C@H]1N(C(=O)[C@@H](O)[C@H](Cc2ccccc2)NC(=O)[C@@H](NC(=O)[C@@H](NC(=O)C(C)(C)C)c2ccccc2)C(C)(C)C)CSC1(C)C`, the IC50 (usually the concentration needed to halve the response being measured) against Protease was 83 nM. The inhibition (in general, the share of the control response that was lost under treatment) in test [1] is > 98%.
For the molecule `CC(C)CC(=O)N[C@H](C(=O)N[C@H](C(=O)N[C@@H](Cc1ccccc1)[C@H](O)C(=O)N1CSC(C)(C)[C@H]1C(=O)NC(C)C(C)(C)C)C(C)(C)C)c1ccccc1` (stereo partly drawn), the 50% inhibitory concentration (IC50) against Protease is 84 nM. Moreover, in test [1], the inhibition is > 98%.
On the same counts, the results for `CCCC(=O)N[C@H](C(=O)N[C@H](C(=O)N[C@@H](Cc1ccccc1)[C@H](O)C(=O)N1CSC(C)(C)[C@H]1C(=O)NC(C)C(C)(C)C)C(C)(C)C)c1ccccc1` (stereo partly drawn) are 94 nM and > 98%.
On the same counts, the results for `CC(NC(=O)[C@H]1N(C(=O)[C@@H](O)[C@H](Cc2ccccc2)NC(=O)[C@@H](NC(=O)[C@@H](NC(=O)C(C)(C)C)c2ccccc2)C(C)(C)C)CSC1(C)C)C(C)(C)C` (stereo partly drawn) are 97 nM and > 98%.
The like results for `CC(C)CC(=O)N[C@H](C(=O)N[C@H](C(=O)N[C@@H](Cc1ccccc1)[C@H](O)C(=O)N1CSC(C)(C)[C@H]1C(=O)NCC(C)(C)C)C(C)(C)C)c1ccccc1` were, in that order, 82 nM and > 98%.
Take `CC(=O)N[C@H](C(=O)N[C@H](C(=O)N[C@@H](Cc1ccccc1)[C@H](O)C(=O)N1CSC(C)(C)[C@H]1C(=O)NCC(C)(C)C)C(C)(C)C)c1ccccc1`: the IC50 at Protease amounted to 113 nM. Further, in test [1], the inhibition is > 98%.
On Protease, `CC(C)(C)[C@H](NC(=O)[C@@H](NC(=O)C1CC1)c1ccccc1)C(=O)N[C@@H](Cc1ccccc1)[C@H](O)C(=O)N1CSC(C)(C)[C@H]1C(=O)NCC1CC1` displayed an IC50 of 142 nM. In test [1], the inhibition was > 98%.
Turning to `CC[C@H](C)[C@H](NC(C)=O)C(=O)N[C@H](C(=O)N[C@@H](Cc1ccccc1)[C@H](O)C(=O)N1CSC(C)(C)[C@H]1C(=O)N[C@H](C(=O)N[C@@H](CCSC)C(N)=O)[C@@H](C)CC)[C@@H](C)CC` (Ac-II[X1][Thz(5,5-Me2)]IM-NH2), at Protease, the IC50 is 88 nM. The inhibition in test [1] was > 98%.
For the molecule `CC(C)C(=O)N[C@H](C(=O)N[C@H](C(=O)N[C@@H](Cc1ccccc1)[C@H](O)C(=O)N1CSC(C)(C)[C@H]1C(=O)NC(C)C(C)C)C(C)(C)C)c1ccccc1` (stereo partly drawn), 122 nM corresponded to half-maximal inhibition against Protease (IC50). Besides, the inhibition in test [1] is > 98%.
For `CC(=O)N[C@H](C(=O)N[C@H](C(=O)N[C@@H](Cc1ccccc1)[C@H](O)C(=O)N1CSC(C)(C)[C@H]1C(=O)NC(C)C(C)C)C(C)(C)C)c1ccccc1` (stereo partly drawn), the midpoint of inhibition against Protease, the IC50, lay at 136 nM. In test [1], the inhibition was > 98%.
`CC(C)(C)C(=O)N[C@H](C(=O)N[C@H](C(=O)N[C@@H](Cc1ccccc1)[C@H](O)C(=O)N1CSC(C)(C)[C@H]1C(=O)NCC1CC1)C(C)(C)C)c1ccccc1` yielded an IC50 against Protease of 187 nM. Further, the inhibition in test [1] is > 98%.
For the molecule `CCC(=O)N[C@H](C(=O)N[C@H](C(=O)N[C@@H](Cc1ccccc1)[C@H](O)C(=O)N1CSC(C)(C)[C@H]1C(=O)NCC(C)C)C(C)(C)C)c1ccccc1`, at Protease, the IC50 worked out at 105 nM. Moreover, in test [1], the inhibition was > 98%.
On to `CCC(=O)N[C@H](C(=O)N[C@H](C(=O)N[C@@H](Cc1ccccc1)[C@H](O)C(=O)N1CSC(C)(C)[C@H]1C(=O)NC(C)C(C)C)C(C)(C)C)c1ccccc1` (stereo partly drawn), for which the IC50 at Protease was determined as 129 nM. Besides, the inhibition in test [1] was > 98%.
On to `CC(C)CCNC(=O)[C@H]1N(C(=O)[C@@H](O)[C@H](Cc2ccccc2)NC(=O)[C@@H](NC(=O)[C@@H](N)c2ccccc2)C(C)(C)C)CSC1(C)C`, for which the IC50 at Protease came out at 372 nM. Besides, in test [1], the inhibition was > 98%.
On Protease, `CC(C)CC(=O)N[C@H](C(=O)N[C@H](C(=O)N[C@@H](Cc1ccccc1)[C@H](O)C(=O)N1CSC(C)(C)[C@H]1C(=O)NCC1CC1)C(C)(C)C)c1ccccc1` displayed an IC50 of 132 nM. The inhibition in test [1] was > 98%.
The like results for `CSCC[C@H](NC(=O)[C@@H](NC(=O)[C@@H]1CCCN1C(=O)[C@@H](O)[C@H](Cc1ccccc1)NC(=O)[C@@H](NC(=O)[C@H](CCC(N)=O)NC(=O)[C@@H]1CCCN1)C(C)C)C(C)C)C(=O)N[C@@H](Cc1cnc[nH]1)C(=O)O` were, in that order, 159 nM and > 98%.
For the molecule `CCC(=O)N[C@H](C(=O)N[C@H](C(=O)N[C@@H](Cc1ccccc1)[C@H](O)C(=O)N1CSC(C)(C)[C@H]1C(=O)NCC(C)(C)C)C(C)(C)C)c1ccccc1`, the IC50 on Protease is 98 nM. For the same molecule, the inhibition in test [1] is > 98%.
The like results for `CC(C)C(=O)N[C@H](C(=O)N[C@H](C(=O)N[C@@H](Cc1ccccc1)[C@H](O)C(=O)N1CSC(C)(C)[C@H]1C(=O)NC(C)C(C)(C)C)C(C)(C)C)c1ccccc1` (stereo partly drawn) were, in that order, 84 nM and > 98%.
`CC(C)CNC(=O)[C@H]1N(C(=O)[C@@H](O)[C@H](Cc2ccccc2)NC(=O)[C@@H](NC(=O)[C@@H](N)c2ccccc2)C(C)(C)C)CSC1(C)C`: the IC50 on Protease stood at 332 nM. Also, the inhibition in test [1] is > 98%.
The like results for `CCCC(=O)N[C@H](C(=O)N[C@H](C(=O)N[C@@H](Cc1ccccc1)[C@H](O)C(=O)N1CSC(C)(C)[C@H]1C(=O)NC(C)C(C)C)C(C)(C)C)c1ccccc1` (stereo partly drawn) were, in that order, 659 nM and > 98%.
The molecule `CC(NC(=O)[C@H]1N(C(=O)[C@@H](O)[C@H](Cc2ccccc2)NC(=O)[C@@H](NC(=O)[C@@H](NC(=O)C2CC2)c2ccccc2)C(C)(C)C)CSC1(C)C)C(C)(C)C` (stereo partly drawn) had an IC50 against Protease of 85 nM. For the same molecule, the inhibition in test [1] is > 98%.
The like results for `CC(C)C(C)NC(=O)[C@H]1N(C(=O)[C@@H](O)[C@H](Cc2ccccc2)NC(=O)[C@@H](NC(=O)[C@@H](NC(=O)C2CC2)c2ccccc2)C(C)(C)C)CSC1(C)C` (stereo partly drawn) were, in that order, 90 nM and > 98%.
On the same counts, the results for `CC(=O)N[C@H](C(=O)N[C@H](C(=O)N[C@@H](Cc1ccccc1)[C@H](O)C(=O)N1CSC(C)(C)[C@H]1C(=O)NCC(C)C)C(C)(C)C)c1ccccc1` are 107 nM and > 98%.
Take `CC(C)C(=O)N[C@H](C(=O)N[C@H](C(=O)N[C@@H](Cc1ccccc1)[C@H](O)C(=O)N1CSC(C)(C)[C@H]1C(=O)NCC(C)(C)C)C(C)(C)C)c1ccccc1`: at Protease, the IC50 came to 78 nM. Also, in test [1], the inhibition was > 98%.
As for `C=CCCC(=O)N[C@H](C(=O)N[C@H](C(=O)N[C@@H](Cc1ccccc1)[C@H](O)C(=O)N1CSC(C)(C)[C@H]1C(=O)NC(C)C(C)C)C(C)(C)C)c1ccccc1` (stereo partly drawn), half-maximal inhibition at Protease (IC50) required 87 nM. The inhibition in test [1] is > 98%.
`CC(NC(=O)[C@H]1N(C(=O)[C@@H](O)[C@H](Cc2ccccc2)NC(=O)[C@@H](NC(=O)[C@@H](N)c2ccccc2)C(C)(C)C)CSC1(C)C)C(C)(C)C` (stereo partly drawn): the IC50 against Protease was 156 nM. Moreover, the inhibition in test [1] is > 98%.
In turn, `CC(C)CNC(=O)[C@H]1N(C(=O)[C@@H](O)[C@H](Cc2ccccc2)NC(=O)[C@@H](NC(=O)[C@@H](NC(=O)CC(C)C)c2ccccc2)C(C)(C)C)CSC1(C)C` came in with an IC50 against Protease of 102 nM. Also, the inhibition in test [1] was > 98%.
`CC(C)CNC(=O)[C@H]1N(C(=O)[C@@H](O)[C@H](Cc2ccccc2)NC(=O)[C@@H](NC(=O)[C@@H](NC(=O)C(C)C)c2ccccc2)C(C)(C)C)CSC1(C)C` yielded an IC50 on Protease of 94 nM. For the same molecule, the inhibition in test [1] was > 98%.
The like results for `CCCC(=O)N[C@H](C(=O)N[C@H](C(=O)N[C@@H](Cc1ccccc1)[C@H](O)C(=O)N1CSC(C)(C)[C@H]1C(=O)NCCC(C)C)C(C)(C)C)c1ccccc1` were, in that order, 95 nM and > 98%.
On Protease, `CC(C)(C)CNC(=O)[C@H]1N(C(=O)[C@@H](O)[C@H](Cc2ccccc2)NC(=O)[C@@H](NC(=O)[C@@H](NC(=O)C(C)(C)C)c2ccccc2)C(C)(C)C)CSC1(C)C` came in with an IC50 of 97 nM. Moreover, the inhibition in test [1] is > 98%.
On the same counts, the results for `CC(C)C(=O)N[C@H](C(=O)N[C@H](C(=O)N[C@@H](Cc1ccccc1)[C@H](O)C(=O)N1CSC(C)(C)[C@H]1C(=O)NCC1CC1)C(C)(C)C)c1ccccc1` are 134 nM and > 98%.
Take `CC(C)(C)[C@H](NC(=O)[C@@H](N)c1ccccc1)C(=O)N[C@@H](Cc1ccccc1)[C@H](O)C(=O)N1CSC(C)(C)[C@H]1C(=O)NCC1CC1`: on Protease, the IC50 stood at 928 nM. The inhibition in test [1] is > 98%.
The like results for `CC[C@H](C)[C@H](NC(=O)[C@H]1N(C(=O)[C@@H](O)[C@H](Cc2ccccc2)NC(=O)[C@@H](NC(=O)[C@@H](NC(C)=O)c2ccccc2)C(C)(C)C)CSC1(C)C)C(N)=O` (Ac-[Phg][Tle][X1][Thz(5,5-Me2)]I-NH2) were, in that order, 144 nM and > 98%.
On the same counts, the results for `CC(C)CNC(=O)[C@H]1N(C(=O)[C@@H](O)[C@H](Cc2ccccc2)NC(=O)[C@@H](NC(=O)[C@@H](NC(=O)C2CC2)c2ccccc2)C(C)(C)C)CSC1(C)C` are 97 nM and > 98%.
On to `CC(C)C(C)NC(=O)[C@H]1N(C(=O)[C@@H](O)[C@H](Cc2ccccc2)NC(=O)[C@@H](NC(=O)[C@@H](N)c2ccccc2)C(C)(C)C)CSC1(C)C` (stereo partly drawn), for which the IC50 on Protease worked out at 354 nM. Further, the inhibition in test [1] was > 98%.
The like results for `CC(C)(C)CNC(=O)[C@H]1N(C(=O)[C@@H](O)[C@H](Cc2ccccc2)NC(=O)[C@@H](NC(=O)[C@@H](N)c2ccccc2)C(C)(C)C)CSC1(C)C` were, in that order, 180 nM and > 98%.
In the case of `CCCC(=O)N[C@H](C(=O)N[C@H](C(=O)N[C@@H](Cc1ccccc1)[C@H](O)C(=O)N1CSC(C)(C)[C@H]1C(=O)NCC1CC1)C(C)(C)C)c1ccccc1`, on Protease, half-maximal inhibition (IC50) required 113 nM. The inhibition in test [1] was > 98%.
On the same counts, the results for `CCCC(=O)N[C@H](C(=O)N[C@H](C(=O)N[C@@H](Cc1ccccc1)[C@H](O)C(=O)N1CSC(C)(C)[C@H]1C(=O)NCC(C)C)C(C)(C)C)c1ccccc1` are 104 nM and > 98%.
On the same counts, the results for `CC(=O)N[C@H](C(=O)N[C@H](C(=O)N[C@@H](Cc1ccccc1)[C@H](O)C(=O)N1CSC(C)(C)[C@H]1C(=O)NCC1CC1)C(C)(C)C)c1ccccc1` are 146 nM and > 98%.
